Legend:
[1] = Half-life evaluated in 0.1 M phosphate buffer, 37 degree Centigrade.; format: ADME
Outline: (§1)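 Decomposition was followed in aqueous solution. Rate constants and half-lives were calculated assuming apparent first-order kinetics.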

[2] = Rate constant at a concentration of 2.54M*10e-3 was determined; format: ADME; outline: as §1
Mus musculus [3] = test: Increase in life span was tested after administration of single ip dose at 200 mg/kg (0.8 mmol/kg) in L1210 leukemia in mice; Toxic; format: toxicity, organism-based; design: dose 200 mg/kg, route intraperitoneal; settings: in vivo
Outline: (§2)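 L1210 leukemia-bearing mice got a single ip dose on the first day after transplantation. Read-out was median survival in days, treated (T) versus control (C). %ILS = (T − C)/C × 100. Doses are given in both mg/kg and mmol/kg; "tox" marks doses that were toxic.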

Mus musculus [4] = test: Increase in life span was tested after administration of single maximal effective ip dose at 100 mg/kg (0.4 mmol/kg) in L1210 leukemia in mice; format: functional; settings: route intraperitoneal; outline: as §2
Mus musculus [5] = test: Increase in life span was tested after administration of single maximal effective ip dose at 20 mg/kg (0.08 mmol/kg) in L1210 leukemia mice; format: functional; settings: route intraperitoneal; outline: as §2
Mus musculus [6] = test: Increase in life span was tested after administration of single ip dose at 40 mg/kg (0.16 mmol/kg) in L1210 leukemia mice; Toxic; format: toxicity, organism-based; design: dose 40 mg/kg, route intraperitoneal; settings: in vivo; outline: as §2
Mus musculus [7] = test: Increase in life span was tested after administration of single ip dose at 38 mg/kg (0.21 mmol/kg) in L1210 leukemia in mice; Toxic; format: toxicity, organism-based; design: dose 38 mg/kg, route intraperitoneal; settings: in vivo; outline: as §2
Mus musculus [8] = test: Increase in life span was tested after administration of single maximal effective ip dose at 20 mg/kg (0.11 mmol/kg) in L1210 leukemia in mice; format: functional; settings: route intraperitoneal; outline: as §2

SMILES | half-life [1] | k [2] | ILS (Mus musculus [3]) | ILS at 100 mg/kg (Mus musculus [4]) | ILS at 20 mg/kg (Mus musculus [5]) | ILS (Mus musculus [6]) | ILS (Mus musculus [7]) | ILS at 20 mg/kg (Mus musculus [8])
NC(=O)C1CCCN1C(=O)N(CCCl)N=O (stereo not given) | 4.26 h | 0.00274 min⁻¹ | Toxic | 420% |  |  |  | 
CC(C)C(NC(=O)N(CCCl)N=O)C(N)=O (stereo not given) | 0.258 h | 0.0452 min⁻¹ |  |  | 212% | Toxic |  | 
O=NN(CCCl)C(=O)NCCCl [CARMUSTINE] |  |  |  |  |  |  | Toxic | 115%

— ChEMBL document CHEMBL1124239, “Decomposition of N-(2-chloroethyl)-N-nitrosocarbamoyl amino acid amides” (J Med Chem, 1988)
